Only some compounds are listed: those with a hit (about 2.4% of all), similar ones and a draw of the others.
MPTP inh: inhibitors of mitochondrial permeability transition pore. AID 602449. hit rate 1.4% among 360,000. isolated mouse mitochondria, Ca2+ swelling absorbance, 30 min. inhibition, % at 10 µM;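 active = inhibition of 50% or more, scaled per plate between neutral and stimulator controls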
NR2E3 ag-1: NR2E3 (human) agonism. Q9Y5X4. GST-NR2E3/biotin-RetCOR TR-FRET, 1536-well. inhibition of corepressor binding, % at 4.78 µM. hit rate 0.12% among 320,000. AID 2300;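 active = percent inhibition above the cutoff of mean plus 3 SD of all tested compounds, set per screening campaign, cut at about 20% in these data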
Target sequence (Q9Y5X4 whole entry, looked up): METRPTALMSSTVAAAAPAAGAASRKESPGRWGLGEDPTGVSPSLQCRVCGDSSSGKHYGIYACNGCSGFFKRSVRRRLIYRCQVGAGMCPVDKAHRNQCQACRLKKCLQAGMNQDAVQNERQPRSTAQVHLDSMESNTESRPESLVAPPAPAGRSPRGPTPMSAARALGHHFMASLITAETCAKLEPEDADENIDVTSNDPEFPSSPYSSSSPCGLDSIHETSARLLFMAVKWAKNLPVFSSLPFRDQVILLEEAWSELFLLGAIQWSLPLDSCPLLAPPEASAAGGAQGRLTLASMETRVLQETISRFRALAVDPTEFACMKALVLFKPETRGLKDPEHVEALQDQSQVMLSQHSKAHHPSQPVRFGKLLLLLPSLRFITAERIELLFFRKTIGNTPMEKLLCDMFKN
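Test system: GST-NR2E3 and biotin-RetCOR proteins | Quantity: 1.35 nM GST-tagged NR2E3 final | Medium: Tris pH 7.5 | Also added: 7 nM biotin-RetCOR | Dosing: Compound at 4.8 µM, single dose | Timing: 5 h at 4 °C | Detection: Time-resolved FRET | Read-out basis: Percent inhibition | Benchmarks: Biotin wells as high control, 0.6% DMSO wells as low control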
NR2E3 ag-2: human photoreceptor-specific nuclear receptor agonism. CHO-S Gal4-NCOR/VP16-NR2E3 two-hybrid, luciferase. inhibition of corepressor binding, % at 3.98 µM. hit rate 0.35% among 360,000. AID 602229;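 active = inhibition above the mean of all tested compounds plus 3 SD, cut at about 70% in these data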;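 also: higher means lower luciferase signal from less NR2E3 corepressor binding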
aDG glyco act: alpha-DG glycosylation activation. hit rate 0.22% among 360,000. AID 624168. Pro5-aDG cells, alpha-DG glycosylation AlphaScreen (IIH6); 0% Pro5, 100% B10-LARGE cell signal. activation, % at 10 µM;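 active = activation of at least 8% versus controls, or a plate z-score of at least 8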;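 also: Pro5 are CHO cells carrying HIG-tagged alpha-DG that lacks glycosylation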
697 NFkB inh: inhibitors of the PMA/ionomycin-induced NF-kB reporter in 697 B cells; inhibition, % at 4 µM; 697 B-cell NF-kB luciferase reporter, 16 h; hit rate 0.33% among 330,000; in the data active = inhibition above about 35%
Jurkat NFkB inh: inhibitors of the PMA/ionomycin-induced NF-kB reporter in Jurkat cells; inhibition, % at 4 µM; hit rate 0.53% among 330,000; PMA/ionomycin-induced NF-kB luciferase reporter, luminescence; AID 435003; in the data active = inhibition above about 50%
MPTP counter: membrane potential counter-screen of mitochondrial pore inhibitors. shares compounds with MPTP inh. isolated mitochondria, Rhodamine 123 fluorescence. inhibition, % at 10 µM. hit rate 78% among 5,000. AID 624504; in the data active = inhibition above about 22%
MPTP swell DR: dose response confirmation of mitochondrial permeability transition pore inhibitors; shares compounds with MPTP inh; isolated mitochondria swelling, absorbance; IC50, µM; hit rate 58% among 780; AID 651561; in the data active = IC50 below about 20 µM
MPTP counter DR: MPTP inhibitor counter-screen activity, dose response; shares compounds with MPTP inh; isolated mitochondria counterscreen, fluorescence read-out; IC50, µM; hit rate 49% among 780; AID 651564; in the data active = IC50 below about 80 µM
Large screens that a line does not name were inactive (follow-up assays come after a bar, where shown).

CSc1ccc(CNC(=O)C2(C)CCCN(C(C)C)C2)cc1 (stereo unspecified)	none (no result: NR2E3 ag-1, 697 NFkB inh, Jurkat NFkB inh)
Cc1csc2c(N3CCN(C(=O)Nc4ccccc4)CC3)ncnc12	MPTP inh 54.5 | MPTP counter 24.4
CSc1cccc(NC(=O)Nc2ccc(Cl)cc2)c1	MPTP inh 88 | MPTP counter 104
Cc1cccc(Oc2cc(NC(=O)Cn3cnc([N+](=O)[O-])n3)cc([N+](=O)[O-])c2)c1	MPTP inh 77 (no result: 697 NFkB inh, Jurkat NFkB inh) | MPTP counter 66
C/C(=N\NC(=O)Nc1ccccc1)c1ccccc1	none
O=C(COC(=O)c1cc(=O)[nH]c(=O)[nH]1)Nc1cccc(S(=O)(=O)N2CCOCC2)c1	none
CN1CCN(NC(=O)Nc2cc(Cl)cc(Cl)c2)CC1	MPTP inh 90.4 (no result: NR2E3 ag-1) | MPTP counter 91.4
N=c1c2c(-c3ccccc3)c(-c3ccccc3)n(Cc3ccco3)c2ncn1CCCn1ccnc1	none (no result: 697 NFkB inh, Jurkat NFkB inh)
CCOC(=O)CNCCC(=O)c1ccc(Br)cc1	MPTP inh 55 | MPTP counter inactive | MPTP swell DR inactive | MPTP counter DR inactive
CCN(CC)CCCC(C)n1c(C)cc(C(=O)NS(=O)(=O)c2ccc(C)cc2)c1C (stereo unspecified)	none (no result: NR2E3 ag-1, 697 NFkB inh, Jurkat NFkB inh)
O=C(CN1CCN(S(=O)(=O)c2ccc(F)cc2)CC1)Nc1ccc2c(c1)OCCO2	none
CCCCCCc1cc2cc(C(=O)Nc3ccc(OC)cc3)c(=O)oc2cc1O	MPTP inh 78 | MPTP counter inactive | MPTP swell DR 1.1 | MPTP counter DR <2.5
CCN(CC)S(=O)(=O)c1ccc(Cl)c(NC(=S)NC(=O)C2CCCC2)c1	none
CCc1ccc(-n2cc(-c3ccc(F)cc3)[n+]3c2SCCC3)cc1	none
Cc1cccc(NS(=O)(=O)c2c(C(=O)N3CCCC3)c(C)n(C)c2C)c1	none
C/C(=N\NS(=O)(=O)c1ccccc1)c1cc(Cl)cc(Cl)c1O	MPTP inh 61.9 | MPTP counter 75.2
O=C(Nc1ccc(Cl)c([N+](=O)[O-])c1)Nc1nc2ccccc2s1	none (no result: MPTP inh, NR2E3 ag-2, aDG glyco act)
O=C(Nc1ccc(Cl)c(Cl)c1)c1ccc(Cn2cc(Cl)cn2)cc1	MPTP inh 54 (no result: NR2E3 ag-1, 697 NFkB inh, Jurkat NFkB inh) | MPTP counter 87
Cc1ccc(C2C(C#N)=C(N)SC(N)=C2C#N)c(C)c1	MPTP inh 53 | MPTP counter 64
CSc1cccc(NC(=O)NCc2cccc(CNC(=O)Nc3cccc(SC)c3)c2)c1	MPTP inh 68 | MPTP counter 63
CCOC(=O)c1c(NC(=O)CSc2ncnc3ccccc23)sc(C(C)=O)c1C	MPTP inh 57.8 | MPTP counter inactive
Cc1[nH]nc(Nc2ccc(Br)cc2)c1[N+](=O)[O-]	MPTP inh 57 | MPTP counter 72
CC1CCN(S(=O)(=O)c2cn(CC(=O)N3CC(C)CC(C)C3)c(=O)c3ccccc23)CC1 (stereo unspecified)	none
Cn1ncc(Br)c1NC(=O)Nc1ccc(OC(F)(F)F)cc1	MPTP inh 89 | MPTP counter 85
COC(=O)c1ccc(N/N=C/c2cc([N+](=O)[O-])cc(OC)c2O)cc1	none
COc1ccc(CCN2CC(C(=O)N(C)Cc3ccccn3)CCC2=O)cc1 (stereo unspecified)	none (no result: NR2E3 ag-1, 697 NFkB inh, Jurkat NFkB inh)
CCOC(=O)Cc1csc(NC(=O)Nc2cccc(Cl)c2)n1	MPTP inh 73 | MPTP counter 86
CC1(C)NC(=S)NC1=S	none (no result: NR2E3 ag-1, 697 NFkB inh, Jurkat NFkB inh)
CCc1nc2c(c(=O)[nH]1)C1(CCCC1)Cc1ccccc1-2	none
COc1ccc(C2=CC(=O)CC(C)(C)C2)cc1OC	none
O=C(CSc1nc2[nH]ncc2c(=O)[nH]1)Nc1cccc(Cl)c1	none
CN(C)CCCN(C(=O)COc1ccc(Cl)cc1)c1nc2cc3c(cc2s1)OCCO3	MPTP inh 87 | MPTP counter inactive | MPTP swell DR 4.3 | MPTP counter DR 74
C1=CC2(C=C1)OC21CCC2(C=CC3(C2)OC3C2CCCCC2)CC1 (stereo unspecified)	none (no result: NR2E3 ag-1, 697 NFkB inh, Jurkat NFkB inh)
CC(C)Cn1c(N)c(C(=O)COC(=O)C2Cc3ccccc3CN2S(C)(=O)=O)c(=O)n(C)c1=O (stereo unspecified)	none
Cc1cccc(NC(=O)c2n[nH]c([N+](=O)[O-])c2Br)c1C	MPTP inh 87.2 | MPTP counter 85.8
CCCOc1ccc(-c2nn(-c3ccccc3)cc2/C=C2\SC(N)=NC2=O)cc1	none
Cc1ccc(C)c(OCC(=O)Nc2nc3ccc([N+](=O)[O-])cc3s2)c1C	MPTP inh 76.0 | MPTP counter 56.4
Cc1nc(SCc2nc3ccc(C(F)(F)F)cc3[nH]2)c2oc3ccccc3c2n1	MPTP inh 50 (no result: NR2E3 ag-1) | MPTP counter 89
Cc1nc(N2CCCCC2C)c2c(C)c(C(=O)Nc3cccc(C(F)(F)F)c3)sc2n1 (stereo unspecified)	MPTP inh 70.0 | MPTP counter 41.4
CCC(=O)Nc1nc2ccc([N+](=O)[O-])cc2s1	none
CC1Oc2ccccc2C=C1/C=N/NC(=O)c1ccccc1O (stereo unspecified)	MPTP inh 89.8 | MPTP counter 72.0
CN(Cc1ccccc1)C(=O)C1CCN(S(=O)(=O)c2ccc3nc4c(c(C(=O)O)c3c2)CCCC4)CC1	none
COc1cc(/C=C(\C#N)c2nc3ccccc3[nH]2)cc(Br)c1OCc1ccccc1	MPTP inh 63.6 | MPTP counter 72.9
Cc1ccc(-c2cc(-c3n[nH]c(=S)o3)c3ccccc3n2)cc1	MPTP inh 94 (no result: 697 NFkB inh, Jurkat NFkB inh) | MPTP counter 64
O=P(Cc1cc(Br)cc(Br)c1OCCO)(c1ccccc1)c1ccccc1	none
CC(C)CSC1=NSC2=NC(=O)/C(=C\c3cccs3)C(=N)N12	MPTP inh 100 | MPTP counter 93
CC(=O)Nc1sc2c(c1C#N)CCCC2	none
CC1CCN(S(=O)(=O)c2ccc(NC(=O)Cn3nnc(-c4ccccc4)n3)cc2)CC1	MPTP inh 54 | MPTP counter 56
CSc1cccc(NC(=S)Nc2ccc(F)cc2)c1	MPTP inh 73 | MPTP counter 85
CCN(CC)CCn1c2c(c(SCC(=O)Nc3ccc4c(c3)OCCO4)nc1=O)CCCC2	none
O=C(NCc1ccccc1)c1cc(-c2cccc(O)c2)on1	MPTP inh 112.6 | MPTP counter inactive | MPTP swell DR 4.28 | MPTP counter DR 18.6
O=C(COc1ccc(Cl)cc1)Nc1ccc(C(=O)NCc2cccnc2)cc1	none
CCCc1c2c(cc3c(=O)cc(C(=O)OCC)oc13)CCCC2	none
CC1CCCCC12NC(=O)N(CC(=O)N1CCN(S(=O)(=O)c3ccc4c(c3)CCC4)CC1)C2=O (stereo unspecified)	none (no result: NR2E3 ag-1)
O=C(NC(=S)NN1CCCCC1c1cccnc1)c1ccc(Cl)cc1Cl (stereo unspecified)	MPTP inh 52.0 | MPTP counter 65.3

Screens deposited in PubChem by several laboratories.
